# Assay results from ChEMBL document CHEMBL4261546, “Synthesis of novel pentacyclic triterpene-Neu5Ac2en derivatives and investigation of their in vitro anti-influenza entry activity” (Medchemcomm, 2017).
# The source made the active and inactive calls. No cut-off for these calls is given here.
# Legend:
# MDCK [1] = experiment: Cytotoxicity against MDCK cells assessed as reduction in cell viability at 10 uM after 40 hrs by CellTiter-Glo assay; assay type: cell-based, Canis lupus familiaris; details: dog
# Summary of the method: (§1)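 Preliminary cytotoxicity screen in MDCK cells at 10 μM and 100 μM. Cells seeded overnight in DMEM with 10% FBS at 37 °C, 5% CO2, then exposed to compound for 40 h. CellTiter-Glo read-out, viability expressed as % of untreated control after background correction. Paclitaxel served as positive control.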
# Influenza A virus [2] = experiment: Antiviral activity against Influenza A virus (A/WSN/33(H1N1)) infected in MDCK cells assessed as reduction in virus-induced cytopathic effect after 40 hrs by CellTiter-Glo assay; assay type: functional, organism-based; details: A/WSN/1933(H1N1)
# Summary of the method: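 MDCK cells grown overnight in DMEM with 10% FBS at 37 °C, 5% CO2. Medium replaced with compound plus A/WSN/33 virus (MOI 0.1) in DMEM with 1% FBS, 2 μg/mL TPCK-trypsin and 1% DMSO final. After 40 h, CellTiter-Glo luminescence read as CPE. IC50 is the mean of ≥3 independent determinations with standard deviations.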
# [3] = Cytotoxicity against MDCK cells assessed as reduction in cell viability after 40 hrs by CellTiter-Glo assay; assay type: cell-based, Canis lupus familiaris; details: dog
# Summary of the method: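 MDCK cells seeded in DMEM with 10% FBS and cultured overnight at 37 °C, 5% CO2. Compounds added and incubated 40 h, then CellTiter-Glo viability measured. Viability % = background-corrected signal of treated well divided by control well, ×100. CC50 is the concentration giving 50% cell death.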
# [4] = Selectivity index, ratio of CC50 for MDCK cells to IC50 for Influenza A virus (A/WSN/33(H1N1)) infected in MDCK cells; assay type: toxicity, cell-based; details: dog, read-out: Ratio CC50/IC50
# Summary of the method: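 SI = CC50/IC50. CC50 comes from the 40 h CellTiter-Glo viability assay in uninfected MDCK cells. IC50 comes from the 40 h CellTiter-Glo CPE-reduction assay with A/WSN/33 at MOI 0.1.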
# MDCK [5] = experiment: Cytotoxicity against MDCK cells assessed as reduction in cell viability at 100 uM after 40 hrs by CellTiter-Glo assay; assay type: cell-based, Canis lupus familiaris; details: dog; summary of the method: as §1
# [6] = Inhibition of Influenza virus NA; set-up: species or system unidentified influenza virus
# Influenza A virus [7] = experiment: Antiviral activity against Influenza A virus (A/WSN/33(H1N1)) infected in MDCK cells assessed as reduction in virus-induced cytopathic effect up to 100 uM after 40 hrs by microscopic method; assay type: functional, organism-based; details: A/WSN/1933(H1N1)
# Summary of the method: (§2)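 MDCK cultures were set up as in the CPE assay: compound with or without A/WSN/33 infection (MOI 0.1), DMEM with 1% FBS and TPCK-trypsin. At 40 h post-infection, wells carrying compound up to 100 μM were inspected microscopically. Scored features were cell aggregation and detachment from the dish.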
# [8] = biological target: Neuraminidase (Influenza A virus (strain A/Wilson-Smith/1933 H1N1) (Influenza A virus(strain A/WS/1933 H1N1))) (UniProt P03470); experiment: Inhibition of Influenza A virus (A/WSN/33(H1N1)) NA up to 100 uM using 4-MUNANA as substrate after 30 mins by fluorescence spectrophotometric assay; details: Influenza A virus (A/WSN/1933(H1N1))
# Neuraminidase (Influenza A virus (strain A/Wilson-Smith/1933 H1N1) (Influenza A virus(strain A/WS/1933 H1N1))), sequence (P03470 whole entry): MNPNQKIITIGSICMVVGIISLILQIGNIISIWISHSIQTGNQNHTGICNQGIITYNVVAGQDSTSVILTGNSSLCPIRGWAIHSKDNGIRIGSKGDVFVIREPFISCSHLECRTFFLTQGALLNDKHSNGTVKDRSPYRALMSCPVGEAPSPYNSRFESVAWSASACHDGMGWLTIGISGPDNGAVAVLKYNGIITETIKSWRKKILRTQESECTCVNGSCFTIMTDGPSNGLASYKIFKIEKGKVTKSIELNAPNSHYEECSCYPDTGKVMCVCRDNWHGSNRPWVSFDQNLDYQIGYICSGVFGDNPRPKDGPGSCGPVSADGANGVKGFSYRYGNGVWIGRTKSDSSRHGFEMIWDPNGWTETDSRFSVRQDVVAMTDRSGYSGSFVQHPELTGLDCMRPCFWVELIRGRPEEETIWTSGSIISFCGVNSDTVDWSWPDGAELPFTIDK
# Summary of the method: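 NA activity was measured with A/WSN/33 virus as the enzyme source, mixed with compound and 20 μM MUNANA in 32.5 mM MES (4 mM CaCl2, pH 6.5). Incubated 30 min at 37 °C, then stopped with 34 mM NaOH. Fluorescent product read at ex 360 nm / em 460 nm.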
# [9] = biological target: Hemagglutinin (Influenza A virus) (UniProt B4URE7); experiment: Inhibition of Influenza A virus (A/WSN/33(H1N1)) HA-mediated haemagglutination in chicken RBC at 1.5 to 40 uM after 30 mins; assay type: cell-based; details: Influenza A virus (A/WSN/1933(H1N1))
# Hemagglutinin (Influenza A virus), sequence (B4URE7 as listed by the source): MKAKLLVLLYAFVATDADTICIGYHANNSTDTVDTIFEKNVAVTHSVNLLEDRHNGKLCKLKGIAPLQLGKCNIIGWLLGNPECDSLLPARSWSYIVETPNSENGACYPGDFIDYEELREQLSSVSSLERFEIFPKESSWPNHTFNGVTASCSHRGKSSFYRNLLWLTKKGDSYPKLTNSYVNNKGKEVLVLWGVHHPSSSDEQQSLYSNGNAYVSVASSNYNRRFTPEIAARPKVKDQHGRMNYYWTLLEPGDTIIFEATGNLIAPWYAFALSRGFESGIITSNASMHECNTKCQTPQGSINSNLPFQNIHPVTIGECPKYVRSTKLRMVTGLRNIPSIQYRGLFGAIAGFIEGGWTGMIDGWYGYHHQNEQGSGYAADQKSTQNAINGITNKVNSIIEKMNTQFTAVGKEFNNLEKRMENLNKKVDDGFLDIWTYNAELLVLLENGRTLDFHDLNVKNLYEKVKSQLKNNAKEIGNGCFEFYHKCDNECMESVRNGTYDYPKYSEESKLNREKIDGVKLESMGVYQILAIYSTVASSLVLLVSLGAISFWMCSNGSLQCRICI
# Summary of the method: (§3)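 Hemagglutination assay. Freshly prepared 1% v/v chicken RBCs in saline were then added. After 30 min at room temperature, RBC aggregation was scored visually. Anti-HA antibody was the reference.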
# MDCK [10] = experiment: Cytotoxicity against MDCK cells assessed as morphological changes up to 100 uM after 40 hrs by microscopic method; assay type: cell-based, Canis lupus familiaris; details: dog; summary of the method: as §2
# Erythrocyte = experiment: Induction of haemagglutination in chicken RBC at 1.5 to 40 uM after 30 mins; assay type: cell-based, Gallus gallus; details: 0.5 h; summary of the method: as §3
Structure (SMILES),Activity (MDCK [1]),IC50 (Influenza A virus [2]),CC50 at 40 h [3],selectivity ratio [4],Activity (MDCK [5]),other results
COC(=O)C1=C[C@H](n2cc(CNC(=O)[C@]34CCC(C)(C)C[C@H]3C3=CC[C@@H]5[C@@]6(C)CC[C@H](O)C(C)(C)[C@@H]6CC[C@@]5(C)[C@]3(C)CC4)nn2)[C@@H](NC(C)=O)[C@H]([C@H](O)[C@H](O)CO)O1,Non-Toxic,28.3 µM,> 200 µM,> 7.1,–,–
C=C(C)[C@@H]1CC[C@]2(C(=O)NCc3cn([C@H]4C=C(C(=O)OC)O[C@@H]([C@H](OC(C)=O)[C@@H](COC(C)=O)OC(C)=O)[C@@H]4NC(C)=O)nn3)CC[C@]3(C)[C@H](CC[C@@H]4[C@@]5(C)CC[C@H](O)C(C)(C)[C@@H]5CC[C@]43C)[C@@H]12,Non-Toxic,–,–,–,Toxic,–
COC(=O)C1=C[C@H](NC(=O)[C@]23CC[C@@H](C)[C@H](C)[C@H]2C2=CC[C@@H]4[C@@]5(C)CC[C@H](O)C(C)(C)[C@@H]5CC[C@@]4(C)[C@]2(C)CC3)[C@H](NC(C)=O)[C@H]([C@H](OC(C)=O)[C@@H](COC(C)=O)OC(C)=O)O1,Non-Toxic,19.2 µM,136 µM,7.1,Non-Toxic,–
COC(=O)C1=C[C@H](n2cc(CNC(=O)[C@]34CCC(C)(C)C[C@H]3C3=CC[C@@H]5[C@@]6(C)CC[C@H](O)C(C)(C)[C@@H]6CC[C@@]5(C)[C@]3(C)C[C@H]4O)nn2)[C@@H](NC(C)=O)[C@H]([C@H](OC(C)=O)[C@@H](COC(C)=O)OC(C)=O)O1,Non-Toxic,> 100 µM,–,–,Toxic,–
COc1cc(/C=C/C(=O)CC(=O)/C=C/c2ccc(O)c(OC)c2)ccc1O [CURCUMIN],–,6.7 µM,–,7.2,–,–
COC(=O)C1=C[C@H](NC(=O)[C@]23CCC(C)(C)C[C@H]2C2=CC[C@@H]4[C@@]5(C)CC[C@H](O)C(C)(C)[C@@H]5CC[C@@]4(C)[C@]2(C)CC3)[C@@H](NC(C)=O)[C@H]([C@H](O)[C@H](O)CO)O1,Non-Toxic,–,–,–,Toxic,–
CC(=O)N[C@H]1[C@H]([C@H](O)[C@H](O)CO)OC(C(=O)O)=C[C@@H]1O [NEU5AC2EN],–,–,–,–,–,Ki [6]: 4 µM
COC(=O)C1=C[C@@H](n2cc(CNC(=O)[C@]34CCC(C)(C)C[C@H]3C3=CC[C@@H]5[C@@]6(C)CC[C@H](O)C(C)(C)[C@@H]6CC[C@@]5(C)[C@]3(C)CC4)nn2)[C@@H](NC(C)=O)[C@H]([C@H](O)[C@H](O)CO)O1,Non-Toxic,> 100 µM,–,–,–,–
COC(=O)C1=C[C@H](NC(=O)[C@]23CCC(C)(C)C[C@H]2C2=CC[C@@H]4[C@@]5(C)CC[C@H](O)C(C)(C)[C@@H]5CC[C@@]4(C)[C@]2(C)C[C@H]3O)[C@@H](NC(C)=O)[C@H]([C@H](O)[C@H](O)CO)O1,Non-Toxic,40.5 µM,> 200 µM,> 4.9,–,–
C=C(C)[C@@H]1CC[C@]2(C(=O)NCc3cn([C@H]4C=C(C(=O)OC)O[C@@H]([C@H](O)[C@H](O)CO)[C@@H]4NC(C)=O)nn3)CC[C@]3(C)[C@H](CC[C@@H]4[C@@]5(C)CC[C@H](O)C(C)(C)[C@@H]5CC[C@]43C)[C@@H]12,Non-Toxic,> 100 µM,–,–,–,–
COC(=O)C1=C[C@H](NC(=O)[C@]23CC[C@@H](C)[C@H](C)[C@H]2C2=CC[C@@H]4[C@@]5(C)CC[C@H](O)C(C)(C)[C@@H]5CC[C@@]4(C)[C@]2(C)CC3)[C@@H](NC(C)=O)[C@H]([C@H](O)[C@H](O)CO)O1,Non-Toxic,–,–,–,Toxic,–
COC(=O)C1=C[C@H](n2cc(CNC(=O)[C@]34CCC(C)(C)C[C@H]3C3=CC[C@@H]5[C@@]6(C)CC[C@H](O)C(C)(C)[C@@H]6CC[C@@]5(C)[C@]3(C)C[C@H]4O)nn2)[C@@H](NC(C)=O)[C@H]([C@H](O)[C@H](O)CO)O1,Non-Toxic,55 µM,> 200 µM,> 3.6,–,–
COC(=O)C1=C[C@@H](n2cc(CNC(=O)[C@]34CC[C@@H](C)[C@H](C)[C@H]3C3=CC[C@@H]5[C@@]6(C)CC[C@H](O)C(C)(C)[C@@H]6CC[C@@]5(C)[C@]3(C)CC4)nn2)[C@@H](NC(C)=O)[C@H]([C@H](O)[C@H](O)CO)O1,Non-Toxic,> 100 µM,–,–,Toxic,–
COC(=O)C1=C[C@H](n2cc(CNC(=O)[C@]34CC[C@@H](C)[C@H](C)[C@H]3C3=CC[C@@H]5[C@@]6(C)CC[C@H](O)C(C)(C)[C@@H]6CC[C@@]5(C)[C@]3(C)CC4)nn2)[C@@H](NC(C)=O)[C@H]([C@H](OC(C)=O)[C@@H](COC(C)=O)OC(C)=O)O1,Non-Toxic,–,–,–,Toxic,–
COC(=O)C1=C[C@H](NC(=O)[C@]23CCC(C)(C)C[C@H]2C2=CC[C@@H]4[C@@]5(C)CC[C@H](O)C(C)(C)[C@@H]5CC[C@@]4(C)[C@]2(C)CC3)[C@@H](NC(C)=O)[C@H]([C@H](OC(C)=O)[C@@H](COC(C)=O)OC(C)=O)O1,Non-Toxic,8.3 µM,188 µM,22.7,–,Activity (Influenza A virus [7]): Active; inhibition [8]: inactive; inhibition [9]: Active; Activity (MDCK [10]): Non-Toxic; Activity (Erythrocyte): Non-Toxic
C=C(C)[C@@H]1CC[C@]2(C(=O)N[C@H]3C=C(C(=O)OC)O[C@@H]([C@H](O)[C@H](O)CO)[C@@H]3NC(C)=O)CC[C@]3(C)[C@H](CC[C@@H]4[C@@]5(C)CC[C@H](O)C(C)(C)[C@@H]5CC[C@]43C)[C@@H]12,Non-Toxic,> 100 µM,–,–,–,–
COC(=O)C1=C[C@H](n2cc(CNC(=O)[C@]34CCC(C)(C)C[C@H]3C3=CC[C@@H]5[C@@]6(C)CC[C@H](O)C(C)(C)[C@@H]6CC[C@@]5(C)[C@]3(C)CC4)nn2)[C@@H](NC(C)=O)[C@H]([C@H](OC(C)=O)[C@@H](COC(C)=O)OC(C)=O)O1,Non-Toxic,–,–,–,Toxic,–
COC(=O)C1=C[C@H](NC(=O)[C@]23CCC(C)(C)C[C@H]2C2=CC[C@@H]4[C@@]5(C)CC[C@H](O)C(C)(C)[C@@H]5CC[C@@]4(C)[C@]2(C)C[C@H]3O)[C@@H](NC(C)=O)[C@H]([C@H](OC(C)=O)[C@@H](COC(C)=O)OC(C)=O)O1,Non-Toxic,15.5 µM,> 200 µM,> 32.3,–,–
COC(=O)C1=C[C@H](n2cc(CNC(=O)[C@]34CC[C@@H](C)[C@H](C)[C@H]3C3=CC[C@@H]5[C@@]6(C)CC[C@H](O)C(C)(C)[C@@H]6CC[C@@]5(C)[C@]3(C)CC4)nn2)[C@@H](NC(C)=O)[C@H]([C@H](O)[C@H](O)CO)O1,Non-Toxic,> 100 µM,–,–,Toxic,–
C=C(C)[C@@H]1CC[C@]2(C(=O)N[C@H]3C=C(C(=O)OC)O[C@@H]([C@H](OC(C)=O)[C@@H](COC(C)=O)OC(C)=O)[C@@H]3NC(C)=O)CC[C@]3(C)[C@H](CC[C@@H]4[C@@]5(C)CC[C@H](O)C(C)(C)[C@@H]5CC[C@]43C)[C@@H]12,Non-Toxic,> 100 µM,–,–,–,–
